Values after ≈ are worked out from the molar mass of the structure shown.
How the values were obtained:
[1] = system: Mycobacterium tuberculosis; test: Antimycobacterial activity against rifampicin/isoniazid-susceptible Mycobacterium tuberculosis H37Rv ATCC 27294 by BACTEC 460 radiometric method; format: functional, organism-based
Summary of the method: (§1)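 Radiometric BACTEC 460 growth test on H37Rv (ATCC 27294). Compounds reaching at least 90% inhibition at 6.25 were retested at the lower concentrations 3.125 and 1.0, with % inhibition recorded. […] Isoniazid served as the reference standard.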

[2] = system: Mycobacterium tuberculosis; test: Antimycobacterial activity against rifampicin/isoniazid-susceptible Mycobacterium tuberculosis H37Rv ATCC 27294 at 6.25 ug/ml after 5 days by microplate alamar blue assay; format: functional; conditions: H37Rv ATCC 27294, 120 h
Summary of the method: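 M. tuberculosis H37Rv (ATCC 27294, rifampicin- and isoniazid-susceptible) screened by Microplate Alamar Blue Assay at a single concentration of 6.25; read-out is % growth inhibition. Compounds showing fluorescence were instead tested in the BACTEC 460 radiometric system.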

[3] = system: Mycobacterium tuberculosis; test: Antimycobacterial activity against rifampicin/isoniazid-susceptible Mycobacterium tuberculosis H37Rv ATCC 27294 at 3.125 ug/ml by BACTEC 460 radiometric method; format: functional; summary of the method: as §1
[4] = system: Vero; test: Cytotoxicity against african green monkey Vero cells up to 50 ug/ml; format: cell-based; conditions: chlorocebus sabaeus
[5] = system: Mycobacterium tuberculosis; test: Antimycobacterial activity against rifampicin/isoniazid-susceptible Mycobacterium tuberculosis H37Rv ATCC 27294 at 1 ug/ml by BACTEC 460 radiometric method; format: functional; summary of the method: as §1

| SMILES | IC50 [1] [µM] | inhibition at 6.25 µg/mL [2] [%] | other results |
| --- | --- | --- | --- |
| COC(=O)[C@H](CCC(N)=O)NC(=O)c1cc(C23CC4CC(CC(C4)C2)C3)c2ccccc2n1 | 11.5 | 55 |  |
| NNC(=O)[C@H](Cc1ccccc1)NC(=O)c1cc(C23CC4CC(CC(C4)C2)C3)c2ccccc2n1 | 13.5 | 50 |  |
| COC(=O)CNC(=O)c1cc(C23CC4CC(CC(C4)C2)C3)c2ccccc2n1 | 15.5 | 52 |  |
| NCCCC[C@H](NC(=O)c1cc(C23CC4CC(CC(C4)C2)C3)c2ccccc2n1)C(=O)NN | 19.5 | 36 |  |
| NNC(=O)CNC(=O)c1cc(C23CC4CC(CC(C4)C2)C3)c2ccccc2n1 | 7.08 | 70 |  |
| NC(=O)CC[C@H](N)C(=O)NNC(=O)c1cc(C23CC4CC(CC(C4)C2)C3)c2ccccc2n1 | 17 | 45 |  |
| C[C@H](NC(=O)OC(C)(C)C)C(=O)NNC(=O)c1cc(C23CC4CC(CC(C4)C2)C3)c2ccccc2n1 | 1.74 | 88 |  |
| NCCC[C@H](N)C(=O)NNC(=O)c1cc(C23CC4CC(CC(C4)C2)C3)c2ccccc2n1 | 40.7 | 26 |  |
| CC(C)(C)OC(=O)NCC(=O)NNC(=O)c1cc(C23CC4CC(CC(C4)C2)C3)c2ccccc2n1 | 8.71 | 60 |  |
| N[C@@H](Cc1c[nH]cn1)C(=O)NNC(=O)c1cc(C23CC4CC(CC(C4)C2)C3)c2ccccc2n1 | 1.86 | 88 |  |
| CC(C)(C)OC(=O)N[C@@H](Cc1c[nH]cn1)C(=O)NNC(=O)c1cc(C23CC4CC(CC(C4)C2)C3)c2ccccc2n1 | 0.0562 |  | inhibition at 3.125 µg/mL [3]: 99%; Activity [4]: Non-toxic |
| COC(=O)[C@H](CCCCNC(=O)OCc1ccccc1)NC(=O)c1cc(C23CC4CC(CC(C4)C2)C3)c2ccccc2n1 | 3.16 | 78 |  |
| COC(=O)[C@H](Cc1c[nH]c2ccccc12)NC(=O)c1cc(C23CC4CC(CC(C4)C2)C3)c2ccccc2n1 | 4.17 | 75 |  |
| CC(C)(C)OC(=O)NCCC[C@H](NC(=O)OC(C)(C)C)C(=O)NNC(=O)c1cc(C23CC4CC(CC(C4)C2)C3)c2ccccc2n1 | 3.09 | 75 |  |
| COC(=O)[C@H](CCCNC(=O)OCc1ccccc1)NC(=O)c1cc(C23CC4CC(CC(C4)C2)C3)c2ccccc2n1 | 5.89 | 66 |  |
| CSCC[C@H](N)C(=O)NNC(=O)c1cc(C23CC4CC(CC(C4)C2)C3)c2ccccc2n1 | 9.55 | 59 |  |
| CC(C)C[C@H](NC(=O)OC(C)(C)C)C(=O)NNC(=O)c1cc(C23CC4CC(CC(C4)C2)C3)c2ccccc2n1 | 1.29 | 90 |  |
| NC(=O)c1cc(C23CC4CC(CC(C4)C2)C3)c2ccccc2n1 |  | 98 |  |
| COC(=O)[C@H](CCCNC(=N)N)NC(=O)c1cc(C23CC4CC(CC(C4)C2)C3)c2ccccc2n1 | 0.135 |  | inhibition at 3.125 µg/mL [3]: 99%; Activity [4]: Non-toxic |
| COC(=O)[C@H](Cc1ccccc1)NC(=O)c1cc(C23CC4CC(CC(C4)C2)C3)c2ccccc2n1 | 8.91 | 60 |  |
| NNC(=O)c1cc(C23CC4CC(CC(C4)C2)C3)c2ccccc2n1 |  | 99 |  |
| NCC(=O)NNC(=O)c1cc(C23CC4CC(CC(C4)C2)C3)c2ccccc2n1 | 30.2 | 35 |  |
| C[C@H](NC(=O)c1cc(C23CC4CC(CC(C4)C2)C3)c2ccccc2n1)C(=O)NN | 3.55 | 82 |  |
| NCCC[C@H](NC(=O)c1cc(C23CC4CC(CC(C4)C2)C3)c2ccccc2n1)C(=O)NN | 12.3 | 48 |  |
| CSCC[C@H](NC(=O)c1cc(C23CC4CC(CC(C4)C2)C3)c2ccccc2n1)C(=O)NN | 6.61 | 68 |  |
| NNC(=O)[C@H](Cc1c[nH]cn1)NC(=O)c1cc(C23CC4CC(CC(C4)C2)C3)c2ccccc2n1 | 0.138 | 99 |  |
| NNC(=O)c1ccncc1 [ISONIAZID] |  |  | MIC99 [1]: 1 µg/mL (≈ 7.29 µM) |

| SMILES | IC50 [1] [µM] | inhibition at 6.25 µg/mL [2] [%] | other results |
| --- | --- | --- | --- |
| CC(C)(C)OC(=O)N[C@@H](Cc1ccccc1)C(=O)NNC(=O)c1cc(C23CC4CC(CC(C4)C2)C3)c2ccccc2n1 | 1.95 | 85 |  |
| CSCC[C@H](NC(=O)OC(C)(C)C)C(=O)NNC(=O)c1cc(C23CC4CC(CC(C4)C2)C3)c2ccccc2n1 | 8.91 | 56 |  |
| CC(C)C[C@H](NC(=O)c1cc(C23CC4CC(CC(C4)C2)C3)c2ccccc2n1)C(=O)NN | 2.95 | 83 |  |
| COC(=O)[C@H](CC(C)C)NC(=O)c1cc(C23CC4CC(CC(C4)C2)C3)c2ccccc2n1 | 2.95 | 83 |  |
| COC(=O)[C@H](Cc1c[nH]cn1)NC(=O)c1cc(C23CC4CC(CC(C4)C2)C3)c2ccccc2n1 | 0.0692 |  | inhibition at 3.125 µg/mL [3]: 99%; Activity [4]: Non-toxic |
| CC[C@H](C)[C@H](NC(=O)c1cc(C23CC4CC(CC(C4)C2)C3)c2ccccc2n1)C(=O)OC | 1.62 | 90 |  |
| CC[C@H](C)[C@H](NC(=O)c1cc(C23CC4CC(CC(C4)C2)C3)c2ccccc2n1)C(=O)NN | 6.17 | 70 |  |
| CC(C)(C)OC(=O)N[C@@H](CCCNC(=N)N)C(=O)NNC(=O)c1cc(C23CC4CC(CC(C4)C2)C3)c2ccccc2n1 | 0.055 |  | inhibition at 3.125 µg/mL [3]: 99%; Activity [4]: Non-toxic |
| CC(C)C[C@H](N)C(=O)NNC(=O)c1cc(C23CC4CC(CC(C4)C2)C3)c2ccccc2n1 | 4.79 | 75 |  |
| N[C@@H](Cc1ccc(O)cc1)C(=O)NNC(=O)c1cc(C23CC4CC(CC(C4)C2)C3)c2ccccc2n1 | 13.8 | 48 |  |
| NNC(=O)[C@H](Cc1ccc(O)cc1)NC(=O)c1cc(C23CC4CC(CC(C4)C2)C3)c2ccccc2n1 | 16.6 | 44 |  |
| COC(=O)[C@H](Cc1ccc(OCc2ccccc2)cc1)NC(=O)c1cc(C23CC4CC(CC(C4)C2)C3)c2ccccc2n1 | 7.94 | 58 |  |
| CC(C)(C)OC(=O)N[C@@H](CCC(N)=O)C(=O)NNC(=O)c1cc(C23CC4CC(CC(C4)C2)C3)c2ccccc2n1 | 11 | 51 |  |
| CC(C)(C)OC(=O)N[C@@H](Cc1ccc(OCc2ccccc2)cc1)C(=O)NNC(=O)c1cc(C23CC4CC(CC(C4)C2)C3)c2ccccc2n1 | 12.9 | 42 |  |
| CC(C)(C)OC(=O)N[C@@H](Cc1c[nH]c2ccccc12)C(=O)NNC(=O)c1cc(C23CC4CC(CC(C4)C2)C3)c2ccccc2n1 | 0.0513 |  | inhibition at 3.125 µg/mL [3]: 99%; Activity [4]: Non-toxic |
| CCC(C)[C@H](NC(=O)OC(C)(C)C)C(=O)NNC(=O)c1cc(C23CC4CC(CC(C4)C2)C3)c2ccccc2n1 (stereo partly specified) | 1.29 | 90 |  |
| NNC(=O)[C@H](CCC(N)=O)NC(=O)c1cc(C23CC4CC(CC(C4)C2)C3)c2ccccc2n1 | 14.1 | 50 |  |
| N=C(N)NCCC[C@H](N)C(=O)NNC(=O)c1cc(C23CC4CC(CC(C4)C2)C3)c2ccccc2n1 | 1.15 | 92 |  |
| COC(=O)[C@H](C)NC(=O)c1cc(C23CC4CC(CC(C4)C2)C3)c2ccccc2n1 | 5.89 | 73 |  |
| COC(=O)[C@H](CCSC)NC(=O)c1cc(C23CC4CC(CC(C4)C2)C3)c2ccccc2n1 | 2.29 | 86 |  |
| N[C@@H](Cc1c[nH]c2ccccc12)C(=O)NNC(=O)c1cc(C23CC4CC(CC(C4)C2)C3)c2ccccc2n1 | 9.77 | 56 |  |
| NCCCC[C@H](N)C(=O)NNC(=O)c1cc(C23CC4CC(CC(C4)C2)C3)c2ccccc2n1 | 7.24 | 66 |  |
| CCC(C)[C@H](N)C(=O)NNC(=O)c1cc(C23CC4CC(CC(C4)C2)C3)c2ccccc2n1 (stereo partly specified) | 4.79 | 75 |  |
| N[C@@H](Cc1ccccc1)C(=O)NNC(=O)c1cc(C23CC4CC(CC(C4)C2)C3)c2ccccc2n1 | 3.16 | 81 |  |
| C[C@H](N)C(=O)NNC(=O)c1cc(C23CC4CC(CC(C4)C2)C3)c2ccccc2n1 | 22.9 | 41 |  |
| NNC(=O)[C@H](Cc1c[nH]c2ccccc12)NC(=O)c1cc(C23CC4CC(CC(C4)C2)C3)c2ccccc2n1 | 8.32 | 60 |  |
| N=C(N)NCCC[C@H](NC(=O)c1cc(C23CC4CC(CC(C4)C2)C3)c2ccccc2n1)C(=O)NN | 0.0214 |  | inhibition at 1 µg/mL [5]: 99%; Activity [4]: Non-toxic |

Reference: ChEMBL document CHEMBL1158356, “Synthesis, anti-tuberculosis activity and 3D-QSAR study of amino acid conjugates of 4-(adamantan-1-yl) group containing quinolines” (Eur J Med Chem, 2009)
